Laboratory results from ChEMBL document CHEMBL1127578, “Phospholipase C inhibitors: a new class of cytotoxic agents” (J Med Chem, 1994).
Converted amounts (≈) assume the structure as drawn.

Experiments:
[1] = pKa value was determined; type: physicochemical
[2] = Inhibitory activity against phospholipase C isolated from human melanoma
Method in brief: (§1)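 PI-specific PLC partially purified from RPMI 7272 human melanoma xenografts in nude mice (Q-Sepharose then heparin-Sepharose, 0.35 M NaCl eluate), 20–30 μg protein. Enzyme preincubated with compound 5 min at 37 °C in 25 mM imidazole pH 7.2, 100 mM KCl, 1 mM CaCl2, 0.8 mg/mL deoxycholate. Reaction started with 1 mM phosphatidylinositol, run 15 min at 37 °C, stopped with EDTA.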

[3] = Inhibitory activity against phospholipase C isolated from human melanoma; IN-Inactive; method in brief: as §1

SMILES | pKa [1] | IC50 [2] | IC50 [3]
COc1ccccc1NC1Oc2ccccc2C=C1[N+](=O)[O-] (stereo unspecified) | 2.52 | 4.5 µg/mL (≈ 15.1 µM) | 
O=[N+]([O-])C1=Cc2ccccc2OC1Nc1cccc([N+](=O)[O-])c1 (stereo unspecified) | 2.47 | 7.5 µg/mL (≈ 23.9 µM) | 
O=[N+]([O-])C1=Cc2ccccc2OC1n1cccn1 (stereo unspecified) | 2.48 | 21 µg/mL (≈ 86.3 µM) | 
CCCCCCCCCCCCOc1ccc2oc(=O)c([N+](=O)[O-])cc2c1 |  | 68.6 µg/mL (≈ 183 µM) | 
CCCCCCCC(=O)Oc1cccc2cc([N+](=O)[O-])c(=O)oc12 |  | 17 µg/mL (≈ 51 µM) | 
CC(=O)Oc1ccc2cc([N+](=O)[O-])c(=O)oc2c1 |  |  | Not Active
CC(=O)Oc1cccc2cc([N+](=O)[O-])c(=O)oc12 |  | 36 µg/mL (≈ 144 µM) | 
CCCCCCCOc1ccc2oc(=O)c([N+](=O)[O-])cc2c1 |  |  | Not Active
CCCCCCCC(=O)Oc1ccc2cc([N+](=O)[O-])c(=O)oc2c1 |  |  | Not Active
O=[N+]([O-])C1=Cc2ccccc2OC1N1CCOCC1 (stereo unspecified) | 8.33 | 5 µg/mL (≈ 19.1 µM) | 
O=c1oc2ccc(O)cc2cc1[N+](=O)[O-] |  | 10.9 µg/mL (≈ 52.6 µM) | 
CCCCCCCCCCCCCCCC(=O)Oc1ccc2oc(=O)c([N+](=O)[O-])cc2c1 |  | 28.5 µg/mL (≈ 64 µM) | 
O=c1oc2cc(O)ccc2cc1[N+](=O)[O-] |  |  | Not Active
O=[N+]([O-])C1=Cc2ccccc2OC1Nc1ccccc1[N+](=O)[O-] (stereo unspecified) | -0.26 | 6 µg/mL (≈ 19.2 µM) | 
C=CCCCCCCCCC(=O)Oc1ccc2oc(=O)c([N+](=O)[O-])cc2c1 |  | 3.2 µg/mL (≈ 8.57 µM) | 
CC(C)Oc1ccc2oc(=O)c([N+](=O)[O-])cc2c1 |  | 23.5 µg/mL (≈ 94.3 µM) | 

SMILES | pKa [1] | IC50 [2] | IC50 [3]
CCCCCCCCCCCCCCCC(=O)Oc1ccc2cc([N+](=O)[O-])c(=O)oc2c1 |  |  | Not Active
CCCCCCCCCCOc1ccc2oc(=O)c([N+](=O)[O-])cc2c1 |  |  | Not Active
CC(=O)Oc1ccc2oc(=O)c([N+](=O)[O-])cc2c1 |  | 16 µg/mL (≈ 64.2 µM) | 
COc1ccc2oc(=O)c([N+](=O)[O-])cc2c1 |  | 31 µg/mL (≈ 140 µM) | 
O=[N+]([O-])C1=Cc2ccccc2OC1Nc1ccc([N+](=O)[O-])cc1 (stereo unspecified) | 1 | 14.4 µg/mL (≈ 46 µM) | 
C=CCCCCCCCCOc1ccc2oc(=O)c([N+](=O)[O-])cc2c1 |  | 45.1 µg/mL (≈ 131 µM) | 
O=c1oc2ccc(OCCCCCCCCO)cc2cc1[N+](=O)[O-] |  | 9.6 µg/mL (≈ 28.6 µM) | 
CCCCCCCC(=O)Oc1ccc2oc(=O)c([N+](=O)[O-])cc2c1 |  | 4.3 µg/mL (≈ 12.9 µM) | 
O=c1oc2c(O)cccc2cc1[N+](=O)[O-] |  | 24.8 µg/mL (≈ 120 µM) | 
CCCCOc1ccc2oc(=O)c([N+](=O)[O-])cc2c1 |  | 33.9 µg/mL (≈ 129 µM) | 
O=c1oc2ccccc2cc1[N+](=O)[O-] |  | 16.1 µg/mL (≈ 84.2 µM) | 
COc1ccc(NC2Oc3ccccc3C=C2[N+](=O)[O-])cc1 (stereo unspecified) | 5.31 | 12.9 µg/mL (≈ 43.2 µM) | 
COc1cccc(NC2Oc3ccccc3C=C2[N+](=O)[O-])c1 (stereo unspecified) | 4.2 | 6.6 µg/mL (≈ 22.1 µM) | 
CCCCCCCCCCCCCCCC(=O)Oc1cccc2cc([N+](=O)[O-])c(=O)oc12 |  | 47 µg/mL (≈ 105 µM) | 
O=[N+]([O-])C1=Cc2ccccc2OC1Nc1ccccc1 (stereo unspecified) | 4.4 | 11.7 µg/mL (≈ 43.6 µM) | 
CCCCCCOc1ccc2oc(=O)c([N+](=O)[O-])cc2c1 |  |  | Not Active
